In series [1] the test system is primary rat OLs. Nature of the series: cAMP production in primary rat OLs. The class given is cell-based. In short, it runs like this: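 Rat OPCs were transduced with lentiviral shRNA against GPR37 and kept with CNTF and T3 for 48 h. They were then plated at 1 × 10^4/well on poly-L-lysine. Cells received forskolin plus the test compound at the indicated concentrations for 30 min. Intracellular cAMP was measured by cAMP-Glo Max luminescence to give concentration-response curves. Runs were repeated at least four times, each in triplicate.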

The conditions of series [2]: ref [15]–[18]; cited from earlier work.
A further series deals with GPR37^−/− mice. The series is described as follows: ICV delivery of OCN into GPR37^−/− mice: myelin PLP1 and MBP. The class given is in vivo, mouse. As to conditions: ICV 100 ng/day for 10 days, n ≥ 6. In short, it runs like this: (§1)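 Synthesized mouse OCN at 100 ng/day, or PBS, was infused ICV for 10 days before analysis. Tissue protein was extracted in RIPA buffer with protease inhibitors and quantified by BCA. Then 30 to 50 μg was run on SDS-PAGE and blotted. Blots were blocked in 5% milk for 1 h, incubated with primary antibody overnight at 4°C, then with HRP-secondary for 1 h at room temperature.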

Series [3] has as its system primary rat OLs. The series is described as follows: ERK phosphorylation. The format is cell-based.
The test system of another series is primary rat OPCs. The series is described as follows: OPC proliferation. The class given is cell-based. The conditions noted are these: OCN 20 nM; EdU incorporation; n = 3 independent experiments. In short, it runs like this: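 Primary rat OPCs (P1–P2 Sprague-Dawley forebrain) were plated on poly-L-lysine at 1 × 10^4/well in 96-well plates. They were treated with the test compound at 20 nM before assessment. Proliferation was read by EdU incorporation with a commercial kit.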

Series [4] has as its system primary rat OLs. The series is described as follows: Myelin PLP1 and MBP expression in primary rat OLs/OPCs in differentiation medium. The class given is cell-based. The conditions noted are these: n = 3 independent experiments.
The subject of series [5] is primary rat OLs. The series is described as follows: Myrf expression in primary rat OLs. The format is cell-based. The conditions noted are these: n = 3 independent experiments. The procedure, abridged:
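OPCs came from forebrains of P1–P2 Sprague-Dawley rats. Mixed glia were grown up to 12 days on poly-L-lysine, and microglia were removed by shaking at 200 rpm. OPCs were transduced with lentiviral shRNA against GPR37, then differentiated with CNTF and T3 for 48 h. The resulting OLs were treated with the test compound in differentiation medium for 48 h before analysis.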

The subject of a further series is OLs from GPR37^−/− mice. Nature of the series: MBP expression in primary OLs from GPR37^−/− mice. The format is cell-based, mouse. The conditions noted are these: OPC from GPR37^−/− mice induced with T3; n = 3 independent experiments. In short, it runs like this:
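Primary OPCs were isolated from P7–P8 GPR37−/− mouse pups. They were differentiated into mature OLs with T3 and CNTF, then treated with the test compound. OPC purity and OL induction were checked with specific markers.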

The target of series [6] is T1, human GPR37 (Homo sapiens, UniProt O15354).
T1 sequence (O15354 27-613): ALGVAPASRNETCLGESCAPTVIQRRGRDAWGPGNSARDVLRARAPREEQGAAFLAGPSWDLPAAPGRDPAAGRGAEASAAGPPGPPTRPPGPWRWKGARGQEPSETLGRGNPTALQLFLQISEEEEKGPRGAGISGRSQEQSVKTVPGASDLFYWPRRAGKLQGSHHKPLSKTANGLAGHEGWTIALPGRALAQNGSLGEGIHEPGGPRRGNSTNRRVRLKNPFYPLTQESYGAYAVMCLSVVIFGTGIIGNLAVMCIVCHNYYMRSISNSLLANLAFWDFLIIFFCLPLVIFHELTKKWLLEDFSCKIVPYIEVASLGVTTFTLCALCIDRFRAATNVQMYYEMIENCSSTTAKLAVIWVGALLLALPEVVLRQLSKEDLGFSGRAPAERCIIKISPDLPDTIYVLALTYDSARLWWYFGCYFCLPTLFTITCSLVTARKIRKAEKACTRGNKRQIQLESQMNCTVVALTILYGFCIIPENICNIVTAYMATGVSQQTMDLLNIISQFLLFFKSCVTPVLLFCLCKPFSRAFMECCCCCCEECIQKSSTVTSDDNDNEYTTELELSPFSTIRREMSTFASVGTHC
Nature of the series: cAMP production, GPR37-transfected HEK293 cells. The format is cell-based. The conditions noted are these: forskolin and/or OCN 30 min, cAMP-Glo Max. In short, it runs like this:
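HEK293 cells were transfected with human GPR37 for 48 h, then seeded on poly-L-lysine-coated plates. They were exposed to forskolin and/or graded OCN for 30 min. cAMP was measured by luminescent cAMP-Glo Max assay. At least four experiments, each in triplicate.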

In series [7] the target is T1, human GPR37. The series is described as follows: PRESTO-Tango β-arrestin recruitment, GPR37-transfected HTLA cells. The class given is cell-based. In short, it runs like this: (§2)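 HTLA cells (HEK293 carrying a tTA-luciferase reporter and β-arrestin2–TEV), kept under puromycin 2 μg/ml plus hygromycin B 100 μg/ml, expressing GPR37-Tango or GPR37L1-Tango. Seeded on poly-L-lysine; the next day given graded OCN concentrations in assay buffer for 24 h. Luciferase reagent (20-fold diluted) added for 15–20 min at 20–25°C; luminescence read as RLU. Concentration-response curves fitted.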

For series [8], the system named is OCN^−/− mice. The series is described as follows: Hot plate test. The class given is in vivo. The conditions noted are these: mouse OCN 50 ng/g i.p. for 10 days, hot plate 53°C, n ≥ 6. The procedure, abridged:
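Mice aged 8 weeks were placed on a hot plate held at 53°C. Latency was scored as the time to lick or flick a hind paw, or to jump. The plate temperature was calibrated to give a withdrawal response within 10 to 15 s in control mice. OCN−/− mice received synthesized mouse OCN at 50 ng/g body weight i.p. for 10 days before testing.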

In series [9] the test system is human GPR37L1. Nature of the series: PRESTO-Tango β-arrestin recruitment, GPR37L1-transfected HTLA cells. The conditions noted are these: cells expressing GPR37L1 (HTLA). The format is cell-based. The procedure, abridged: as §2
The test system of series [10] is OLs derived from primary rat OPCs. Nature of the series: OL cell viability. The format is cell-based. The conditions noted are these: OCN 0 to 50 nM, up to 72 hours; MTT; n = 3 independent experiments. In short, it runs like this: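 Rat OPCs were plated on poly-L-lysine at 1 × 10^4 per well in 96-well plates, in the presence of CNTF and T3. Cells were exposed to the test compound at 0 to 50 nM, or for up to 72 h. Viability was read with a commercial MTT kit.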

Series [11] concerns the target T1, human GPR37. Nature of the series: ERK phosphorylation. The class given is cell-based. The conditions noted are these: OCN 20 nM; GPR37-transfected HEK293 cells; immunoblot. In short, it runs like this:
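Human GPR37 introduced into HEK293 cells by calcium-phosphate transfection, then exposed to OCN 20 nM. Lysates made in RIPA buffer with protease inhibitors and assayed by BCA. 30–50 μg protein run on SDS-PAGE and blotted to PVDF or nitrocellulose. Blocked in 5% milk for 1 h, primary antibody overnight at 4°C, HRP secondary for 1 h at room temperature.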

The subject of a further series is neurons. The conditions noted are these: neurons (DRN, MRN, VTA, CA3); ref [16], [22], [51]; cited from earlier work.
The next series relates to WT mice. The series is described as follows: ICV delivery of OCN into WT mice: myelin PLP1 and MBP. The format is in vivo, mouse. As to conditions: ICV 100 ng/day for 10 days, n ≥ 6. The procedure, abridged:
as §1

Series [12] has as its target T1, human GPR37. Nature of the series: Intracellular calcium. The class given is cell-based. As to conditions: then OCN, GPR37-transfected HEK293-GCaMP6s cells. In short, it runs like this: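 HEK293 cells stably expressing GCaMP6s (made by lentiviral infection of HEK293T) were transfected with human GPR37 for 48 h. Medium was swapped for HBSS with Ca2+/Mg2+ and cells held at 37°C for 30 min. Pretreatment was anti-GPR37 antibody or pertussis toxin, then OCN 20 nM. GCaMP6s fluorescence was imaged at 1 s intervals.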

Series [13] deals with human GPR37 overexpressed on HEK293-based cells (human) (UniProt O15354). The series is described as follows: saturation binding of biotinylated ligand to transfected cells.
A short description of series [14]: OCN level in CC and SC after ICV delivery into OCN^−/− mice. The class given is in vivo, mouse. The conditions noted are these: ICV infusion 100 ng/day for 10 days, n = 5.
For series [15], the system named is OCN^−/− mice. The series is described as follows: ICV delivery of OCN into OCN^−/− mice: OPC/OL numbers and myelin proteins. The format is in vivo, mouse. The conditions noted are these: ICV 100 ng/day for 10 days. In short, it runs like this:
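OCN−/− mice received synthesized mouse OCN at 100 ng/day, or PBS, by ICV infusion for 10 days. For proliferation, BrdU at 100 μg/g was given i.p. 2 days before sacrifice, and sections were co-stained for BrdU/PDGFRα. For differentiation, BrdU at 200 μg/g was pulsed for four consecutive days from the start of treatment, with BrdU/CC1 co-staining at the end. Positive cells were counted per 0.25 mm2 in CC.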

In series [16] the test system is human GPR37L1. The series is described as follows: Saturation binding of biotinylated OCN, GPR37L1-transfected cells. As to conditions: 2 hours at 37°C. The procedure, abridged: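 HEK293T cells were transfected with GPR37L1 and replated on poly-L-lysine at 36 h. After 24 h they received serial dilutions of biotinylated OCN in 0.5% BSA/Ca2+/Mg2+ PBS for 2 h at 37°C. Cells were then washed, fixed in 4% PFA, permeabilised with 0.3% Triton, given extra-avidin peroxidase for 30 min and TMB, and read at 450 nm. Nonspecific binding used 100 μM unlabelled OCN; specific binding was total minus nonspecific; Kd came from saturation curves.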

Positions of bridges follow the written chain, without caps; N, C: chain ends. No end group written: not given here. *: point of attachment. Biotin = O=C1N[C@H]2[C@H](CS[C@H]2CCCCC(=O)*)N1; Ahx = NCCCCCC(=O)O

In the case of “osteocalcin (YLGASVPSPDPLEPTREQCELNPACDELSDQYGLKTAYKRIYGITI; biotin (Biotin Protein Labeling Kit, Roche; sites not stated)) [OCN]”, the “OCN-induced inhibition of intracellular cAMP production with GPR37 silenced” value with primary rat OLs [1] (GPR37 shRNA) was “substantially prevented”. Also, the “intracellular cAMP level” value with primary rat OLs [1] (forskolin and OCN 30 min) was “reduction of the intracellular cAMP level”. In series [2], the “ability of crossing the blood-brain barrier” value was “crossing the blood-brain barrier (BBB)”. Further, the “expression of myelin PLP1 and MBP in CC” value with GPR37^−/− mice is given as “absent”; with WT mice it was “significant down-regulation”. For the same substance, the ERK phosphorylation entry in the series with primary rat OLs [3] (myelinating primary rat OLs) is reported as “boost of ERK phosphorylation”; with human GPR37 [11] it was “stimulated ERK phosphorylation”. Also, the OPC proliferation entry with primary rat OPCs is recorded as “no effects”. Besides, the “OCN's suppression of the MBP level with GPR37L1 silenced” value in the series on primary rat OLs [4] (primary rat OLs, GPR37L1 shRNA) is reported as “unable to inhibit OCN’s suppression of the MBP level”. Also, in the series on primary rat OLs [4] (primary rat OPCs in differentiation medium, immunoblot, immunostaining), the “expression of myelin PLP1 and MBP” value is “dose-dependent reduction”. The “down-regulation of Myrf by OCN with GPR37 knockdown” value with primary rat OLs [5] (GPR37 shRNA, OCN 20 nM) is reported as “abolished”. Also, the “expression of Myrf” value with primary rat OLs [5] is “dose-dependently inhibited”. In addition, in the series with OLs from GPR37^−/− mice, the “myelin MBP response to OCN, GPR37 absent” value is on record as “unresponsive”. Further, the cAMP production entry with human GPR37 [6] is listed as “significantly inhibited cAMP production”. For the same substance, the “luciferase activity (β-arrestin recruitment)” value with human GPR37 [7] is “dose-dependent increase”. Also, the “deficit of thermal sensitivity (paw lick latency)” value in the series on OCN^−/− mice [8] was “partially rescued”. Besides, the “luciferase responses (β-arrestin recruitment)” value in the series on human GPR37L1 [9] is “failed to exert luciferase responses”. For the same substance, in [10], the OL cell viability entry is reported as “no effects”. For the same substance, the “synthesis of monoamine neurotransmitters” value in the series on neurons is given as “promote the synthesis of monoamine neurotransmitters”. For the same substance, the “synthesis of γ-aminobutyric acid (GABA)” value in the series with neurons was “reduce the synthesis of γ-aminobutyric acid (GABA)”.

“pertussis toxin [PTX, reference compound]”: the “effect of pretreatment on OCN-caused reduction of the intracellular cAMP level” value in the series with primary rat OLs [1] (PTX pretreatment) is “blocked”. The “effect of pretreatment on OCN-triggered increase of iCa^2+” value with human GPR37 [12] is “abolished”. Also, the “effect of pretreatment on OCN-caused boost of ERK phosphorylation” value in the series on primary rat OLs [3] (PTX pretreatment, primary rat OLs) is “blocked”.

“biotinylated osteocalcin (OCN), species not stated (peptide)”: the dissociation constant (Kd) in series [13] came out at 14.1 nM.

Turning to “YLGASVPSPDPLEPTREQCELNPACDELSDQYGLKTAYKRIYGITI [mouse OCN]”, in series [14], the “OCN level in CC and SC” value was “significant increase”. Moreover, in the series with OCN^−/− mice [15] (CC of OCN^−/− mice), the “BrdU^+/CC1^+ differentiation OLs” value is reported as “decreased”, the “CC1^+ cells” value is listed as “decreased” and the “numbers of BrdU^+/PDGFRα^+ proliferative OPCs” value is on record as “rarely affected”. Besides, the “numbers of total PDGFRα^+ OPCs” value with OCN^−/− mice [15] (OCN^−/− mice) is given as “rarely affected”. In the series on OCN^−/− mice [15] (white matter regions (CC, SC) of OCN^−/− mice, n = 6), the “expression of myelin PLP1 and MBP” value is “decreased”.

Take “{Biotin-Ahx}-YLGASVPSPDPLEPTREQCELNPACDELSDQYGLKTAYKRIYGITI (disulfide 19-25; N-terminus assumed) [biotinylated OCN]”: the “binding to GPR37L1” value in the series with human GPR37L1 [16] is on record as “bound to GPR37 rather than GPR37L1”.
